# Autophagy mod: alters autophagy in cells; calls only at 10 µM (by protocol); MEF GFP-LC3 puncta imaging; test concentration mostly 10 µM; actives 0.98% (n = 190,000); AID 463193;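 active = percentage of spot-positive cells more than 3 SD above its plate mean, without a fluorescence outlier flag or 80% toxicity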;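 also: spot-positive cell cutoff set from DMSO-treated cells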
# Ins promoter up: MIN6 insulin promoter up-regulation | MIN6 insulin promoter-GFP reporter, high-content imaging; stronger effect = higher value | actives 0.3% (n = 190,000) | z-score at 5 µM | AID 1625;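 active = z-score above 3 at 5 µM with at least 500 cells counted in the well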
# MT stabilize HCS: stabilizes microtubules in HeLa cells. HeLa tubulin immunostaining HCS, 24 h; share of cells brighter than vehicle mean+2SD. % tubulin-high responders, % at 10 µM. actives 0.83% (n = 200,000). AID 2205;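 active = plate Z-score above 3 for both tubulin-high and condensed-nucleus cell shares, with cell loss under 80%, at 10 µM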;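 also: anti alpha tubulin signal scored within the nucleus-defined area of each cell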
# b-catenin transl: alters nuclear translocation of beta-catenin in HeLa cells | immunofluorescence imaging | nuclear translocation activity, % at 5 µM | actives 0.3% (n = 190,000) | AID 1665;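 active = nuclear translocation activity above 50% at 5 µM, with a well cell count of 50 or more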;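 also: per-cell ratio of nuclear to cytoplasmic median beta-catenin stain intensity; plate controls were DMSO negative control for no effect and GSK-3 inhibitor IX positive control for full effect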
#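 Test system: human HeLa cell line; Doses: 5 µM primary, 0.02–20 µM confirmation; Incubation: 24 h compound exposure, 37°C; Detection: beta-catenin immunofluorescence imaging with DAPI; Read-out: beta-catenin nuclear/cytoplasmic ratio, % activation.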
# Active calls of the source: *; i = inactive; x = no result given; + = active, no number. Sampled rows, rich in hits. Any-hit rate of the full collection: about 1.9%.
SMILES,Autophagy mod,Ins promoter up,MT stabilize HCS,b-catenin transl
CCN(C(=O)COC(=O)c1ccc(Cl)c(N)c1)C1CCS(=O)(=O)C1 (stereo not drawn),i,x,2,-4
Cc1cc(C)nc(N/N=C/c2ccccc2OCc2ccc([N+](=O)[O-])cc2)n1,i,-0.06,2,1
Cc1cc(NC(=O)CSc2nnc(N)s2)c([N+](=O)[O-])cc1C,i,-1.4,4,-1
Cc1ccccc1Cn1c(=N)n(CC(O)c2ccco2)c2ccccc21 (stereo not drawn),i,-1.1,2,0
Cn1cccc1/C=C1\SC(=Nc2ccccc2)NC1=O,x,0.1,x,86*
Cc1ccc(Nc2cc(=O)oc3ccccc23)c(C)c1,i,0.17,27*,1
Cc1ccn2c(-c3csc(NCc4ccco4)n3)c(C)nc2c1,i,-6.2,4,-3
O=C(Nc1ccc(Cl)cc1)N1CCCN(c2ccc(C(F)(F)F)cc2[N+](=O)[O-])CC1,x,-0.05,x,-2
COc1cccc(N=Nc2c(N)[nH]n3c(=O)c4c(nc23)CCCC4)c1,+,0.13,3,1
COc1ccccc1NC(=S)N(Cc1ccco1)Cc1cc2cccc(C)c2[nH]c1=O,i,-1.3,4,5
CN1CCN(c2ccc([N+](=O)[O-])cc2C(=O)c2ccc(Br)cc2)CC1,i,0.62,20*,64*
O=[N+]([O-])c1ccc(/C=N/NC(=S)Nc2ccccc2)o1,i,1.3,6,1
COc1ccc(NS(=O)(=O)c2cc(S(C)(=O)=O)ccc2C)cc1,i,0.1,4,1
Cc1ccc(C(=O)OCC(=O)Nc2c(Cl)cc(S(N)(=O)=O)cc2Cl)o1,x,-0.2,x,-4
CN(C)N1C(N)=C(C#N)C(c2cccnc2)C2=C1CCCC2=O (stereo not drawn),i,x,3,-1
CCOc1ccc(C2=Nn3c(nnc3-c3ccccc3OC)SC2)cc1,i,-2.9,19*,46
Clc1ccc(-c2csc(=Nc3cccnc3)n2CCCn2ccnc2)cc1Cl,+,0.28,3,-3
CCC(C)NC(=O)COc1ccc(Br)c(C)c1 (stereo not drawn),i,x,1,-7
CCc1nnc(NC(=O)CSc2nc(C)c3c(c2C#N)CCCC3)s1,i,-0.98,26*,4
C=CCNC(=O)c1cc(Cl)cc(Cl)c1,i,0.16,2,-2
COc1ccc(C(C)C)cc1S(=O)(=O)n1cnc(C)c1,i,x,18*,x
Cc1ccc2nc3sc(-c4nnc(-c5ccccc5[N+](=O)[O-])o4)c(N)c3cc2c1,+,0.34,2,0
COc1ccc(OC)c(NC(=O)CNC(=O)c2ccc([N+](=O)[O-])cc2)c1,i,0.57,2,-4
C/C(=N\S(=O)(=O)c1ccc(C)cc1)N1CCN(S(=O)(=O)c2ccccc2)C1,i,3.5*,7,0
C=CCn1c(SCc2csc(C)n2)nc2sc3c(c2c1=O)CCC(C)C3 (stereo not drawn),i,x,26*,1
SMILES,Autophagy mod,Ins promoter up,MT stabilize HCS,b-catenin transl
COC(=O)Nc1ccc(S(=O)(=O)N2CCCc3ccccc32)cc1,+,0.56,19*,-1
COc1cc(OC)cc(C(=O)Nc2c(C)nn(-c3ccccc3)c2C)c1,i,x,13*,0
O=C(N/N=C/c1cccs1)c1cc(-c2cccc3ccccc23)n[nH]1,i,-0.41,20,120*
CCCCc1nc2sc3c(SCC(=O)NCc4ccco4)ncnc3c2c2c1CCC2,i,0.3,33*,17
Cc1c(/C=N/NC(=O)c2ccc3c(c2)OCO3)cnn1C,i,0.5,3,3
CCOC(=O)N/N=C(/C)c1ccc(N2C(=O)C3CCCCC3C2=O)cc1 (stereo not drawn),i,-0.08,6,2
O=C(NCc1cccs1)C1CCCN1C(=O)Nc1ccc(Cl)cc1 (stereo not drawn),i,-0.29,5,-3
CCCOC(=O)c1ccc(NC(=O)c2nc3nc(C)cc(C)n3n2)cc1,i,0.01,3,-1
Cc1ccc(NS(=O)(=O)c2ccccc2)c2c1CC(C)(C)O2,i,1.4,27*,-2
O=C(NCc1cccnc1)/C(=C/c1ccc(-c2cccc(Cl)c2)o1)S(=O)(=O)c1ccccc1,i,0.31,26*,55*
C=CCn1c(-c2cccc(Cl)c2)n[nH]c1=S,i,0.52,8,-7
CCN(CC)c1ccc(CNc2nc3ccccc3n2CC)cc1,x,-0.3,x,0
COc1cc(OC)nc(NC(=S)NC(=O)c2ccccc2)n1,i,x,6,0
